Assay results reported in ChEMBL document CHEMBL1144914, “Bisintercalating threading diacridines: relationships between DNA binding, cytotoxicity, and cell cycle arrest” (J Med Chem, 2003).
Numbered stars: 1 amine (or outer) side, 2 acyl side, 3 side chain; on linkers, the order of the positions; unused ones are H or OH. Bridge positions count the residues as written; N and C are the ends. Square brackets hold non-standard residues; d marks the D form. Peptide text beside a SMILES is read from it. I, II: the chains in the order shown. Actinocin(1to9) = Cc1c2oc3c(C)ccc(C(=O)[*:2])c3nc-2c(C(=O)[*:1])c(N)c1=O; NMeV = CN[C@H](C(=O)O)C(C)C; Sar = CNCC(=O)O

Tests used:
[1] = tested on: Nucleic Acid; assay: Dissociation time constant (Tau 2) for dissociation of compound and calf thymus DNA complex; assay type: nucleic-acid assay; conditions: Bos taurus
How it was run: (§1)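 Sonicated calf thymus DNA–ligand complex equilibrated 1 h at room temperature in 0.1 SHE buffer (HEPES, EDTA, 0.1 M NaCl, pH 7.0), then rapidly mixed with SDS at 23 °C. Final concentrations 500 μM DNA, 50 μM ligand, 20 mM SDS. Absorbance followed at 423 nm over 420–3600 s and expressed as fraction of reaction. Multiexponential nonlinear least-squares fit; mean of five runs.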

[2] = tested on: Nucleic Acid; assay: Dissociation time constant (Tau 1) for dissociation of compound and calf thymus DNA complex; assay type: nucleic-acid assay; conditions: Bos taurus; how it was run: as §1
[3] = tested on: Nucleic Acid; assay: Dissociation time constant (Tau 3) for dissociation of compound and calf thymus DNA complex; assay type: nucleic-acid assay; conditions: Bos taurus; how it was run: as §1
[4] = tested on: CCRF-CEM; assay: Cytotoxicity in human leukemic CCRF-CEM cells.; assay type: functional, cell-based
How it was run: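 CCRF-CEM cells in RPMI 1640 with 10% FBS, 2 mM glutamine and pen/strep at 37 °C, 5% CO2, seeded at 1 × 10^5 cells/mL. Agent from 1 mM water stock, diluted in PBS over a concentration range, 72 h exposure. Cells counted by Coulter Counter. Duplicate wells, each curve repeated at least three times. IC50 is 50% growth inhibition versus medium control, from a sigmoidal fit.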

`O=C(NCCN1CCOCC1)c1cccc2c(NCCCNCCCNc3c4ccccc4nc4c(C(=O)NCCN5CCOCC5)cccc34)c3ccccc3nc12` gave a Time constant [1] of 30 s, a Time constant [2] of 5 s and a Time constant [3] of 88 s. The IC50 [4] was 47 nM.
In the case of `CN(C)CCNC(=O)c1cccc2c(NCCCNCCCNc3c4ccccc4nc4c(C(=O)NCCN(C)C)cccc34)c3ccccc3nc12`, the Time constant [1] is reported as 32 s, the Time constant [2] is reported as 6 s and the Time constant [3] is reported as 130 s. For the same compound, the IC50 [4] was 50 nM.
With `CS[C@H]1SC[C@H]2C(=O)N(C)[C@@H](C(C)C)C(=O)OC[C@@H](NC(=O)c3cnc4ccccc4n3)C(=O)N[C@@H](C)C(=O)N(C)[C@@H]1C(=O)N(C)[C@@H](C(C)C)C(=O)OC[C@@H](NC(=O)c1cnc3ccccc3n1)C(=O)N[C@@H](C)C(=O)N2C` [ECHINOMYCIN] the IC50 [4] was 0.5 nM.
In the case of `O=C(NCCN1CCOCC1)c1cccc2c(NCCCCNCCCNc3c4ccccc4nc4c(C(=O)NCCN5CCOCC5)cccc34)c3ccccc3nc12`, the IC50 [4] is reported as 75 nM.
With `CN(C)CCNC(=O)c1cccc2c(NCCCCCCCCNc3c4ccccc4nc4c(C(=O)NCCN(C)C)cccc34)c3ccccc3nc12` the Time constant [1] was 17 s, the Time constant [2] was 5 s and the Time constant [3] was 53 s. It also gave an IC50 [4] of 35 nM.
For `CN(C)CCNC(=O)c1cccc2c(NCCCCNCCCNc3c4ccccc4nc4c(C(=O)NCCN(C)C)cccc34)c3ccccc3nc12`, the IC50 [4] was 250 nM.
Compound `COc1cc(NS(C)(=O)=O)ccc1Nc1c2ccccc2nc2c(C(N)=O)cccc12` has an IC50 [4] of 120 nM.
`COC(=O)[C@@H]1c2cc3c(c(O)c2[C@@H](O[C@@H]2O[C@@H](C)[C@H](OC)[C@@](C)(OC)[C@H]2OC)C[C@]1(C)O)C(=O)c1c(O)cc2c(c1C3=O)O[C@@H]1O[C@@]2(C)[C@H](O)[C@@H](N(C)C)[C@@H]1O` [NOGALAMYCIN] gave an IC50 [4] of 59 nM.
Compound `CN(C)CCNC(=O)c1cccc2c(NCCCCCCNc3c4ccccc4nc4c(C(=O)NCCN(C)C)cccc34)c3ccccc3nc12` has an IC50 [4] of 87 nM.
Compound `O=C(NCCN1CCOCC1)c1cccc2c(NCCCCCCCCNc3c4ccccc4nc4c(C(=O)NCCN5CCOCC5)cccc34)c3ccccc3nc12` has an IC50 [4] of 810 nM.
With `COc1cc(NS(C)(=O)=O)ccc1Nc1c2ccccc2nc2ccccc12` [AMSACRINE] the IC50 [4] was 130 nM.
Compound `CN(C)CCNC(=O)c1cccc2c(NCCNCCNCCNc3c4ccccc4nc4c(C(=O)NCCN(C)C)cccc34)c3ccccc3nc12` has a Time constant [1] of 33 s, a Time constant [2] of 6 s and a Time constant [3] of 180 s. For the same compound, the IC50 [4] was 590 nM.
Compound `COC1C(O)CC(OC2CC(Oc3cc4cc5c(c(O)c4c(O)c3C)C(=O)[C@@H](OC3CC(OC4CC(OC6CC(C)(O)C(OC(C)=O)C(C)O6)C(O)C(C)O4)C(O)C(C)O3)[C@H]([C@H](OC)C(=O)[C@@H](O)[C@@H](C)O)C5)OC(C)C2OC(C)=O)OC1C` (stereo partly drawn) [CHROMOMYCIN] has an IC50 [4] of 3.5 nM.
Work on `CN(C)CCNC(=O)c1cccc2c(NCCN3CCN(CCNc4c5ccccc5nc5c(C(=O)NCCN(C)C)cccc45)CC3)c3ccccc3nc12` yielded a Time constant [1] of 22 s, a Time constant [2] of 7 s and a Time constant [3] of 220 s. It also gave an IC50 [4] of 63 nM.
`O=C(NCCN1CCOCC1)c1cccc2c(NCCCCCCNc3c4ccccc4nc4c(C(=O)NCCN5CCOCC5)cccc34)c3ccccc3nc12` gave an IC50 [4] of 710 nM.
With `O=C(NCCN1CCOCC1)c1cccc2c(NCCN3CCN(CCNc4c5ccccc5nc5c(C(=O)NCCN6CCOCC6)cccc45)CC3)c3ccccc3nc12` the IC50 [4] was 290 nM.
With `O=C1c2c(O)ccc(O)c2C(=O)c2c(NCCNCCO)ccc(NCCNCCO)c21` [MITOXANTRONE] the IC50 [4] was 3.6 nM.
With `Cc1c2oc3c(C)ccc(C(=O)N[C@@H]4C(=O)N[C@H](C(C)C)C(=O)N5CCC[C@H]5C(=O)N(C)CC(=O)N(C)[C@@H](C(C)C)C(=O)O[C@@H]4C)c3nc-2c(C(=O)N[C@@H]2C(=O)N[C@H](C(C)C)C(=O)N3CCC[C@H]3C(=O)N(C)CC(=O)N(C)[C@@H](C(C)C)C(=O)O[C@@H]2C)c(N)c1=O` [DACTINOMYCIN] (I: T[dV]P[Sar][NMeV] / II: T[dV]P[Sar][NMeV]; ester I:1-I:C, II:1-II:C; linker I:N-II:N via Actinocin(1to9)) the Time constant [1] was 68 s, the Time constant [2] was 19 s and the Time constant [3] was 790 s. For the same compound, the IC50 [4] was 1.6 nM.
With `O=C(NCCN1CCOCC1)c1cccc2c(NCCNCCNCCNc3c4ccccc4nc4c(C(=O)NCCN5CCOCC5)cccc34)c3ccccc3nc12` the IC50 [4] was 710 nM.
`CC[C@@]1(O)C(=O)OCc2c1cc1n(c2=O)Cc2cc3ccccc3nc2-1` [CAMPTOTHECIN] was tested, and the IC50 [4] was 5.3 nM.
